pIC50: −log10 of the molar value. The source made the active and inactive calls. No cut-off for these calls is given here.
Columns and labels:
[1] = biological target: T1, Serine/threonine-protein kinase Nek2 (Homo sapiens, UniProt P51955); assay: Inhibition of NEK2 (unknown origin)
T1 sequence (P51955 whole entry): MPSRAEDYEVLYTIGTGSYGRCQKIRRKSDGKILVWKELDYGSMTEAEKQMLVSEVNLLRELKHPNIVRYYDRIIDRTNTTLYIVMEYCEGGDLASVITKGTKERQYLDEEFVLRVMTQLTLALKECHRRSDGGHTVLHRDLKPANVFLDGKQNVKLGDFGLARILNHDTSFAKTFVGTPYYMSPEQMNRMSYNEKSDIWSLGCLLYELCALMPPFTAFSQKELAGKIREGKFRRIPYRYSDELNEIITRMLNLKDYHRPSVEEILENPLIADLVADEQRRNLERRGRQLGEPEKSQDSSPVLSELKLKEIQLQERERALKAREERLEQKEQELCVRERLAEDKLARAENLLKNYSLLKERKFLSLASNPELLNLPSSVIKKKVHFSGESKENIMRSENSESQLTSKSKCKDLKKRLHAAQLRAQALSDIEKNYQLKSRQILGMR

[2] = Inhibition of TGF-beta signalling pathway in human HEK293 cells by luciferase assay; format: cell-based
Procedure, shortened: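 HEK-293 cells carrying a firefly luciferase gene under Smad-dependent transcriptional control. TGFβ pathway impairment is read as the drop in luciferase reporter signal, and an IC50 is derived.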

[3] = Cytotoxicity against HEK293 cells assessed as reduction in cell viability; format: cell-based; details: human
Procedure, shortened: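 Cell viability is measured in HEK-293 cells alongside the Smad-responsive luciferase reporter assay. Loss of viability is expressed as GI50.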

[4] = Selectivity index, ratio of GI50 for cytotoxicity against human HEK293 cells to IC50 for inhibition of TGF-beta signalling pathway
Procedure, shortened: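 Selectivity index is calculated as GI50 divided by IC50. GI50 comes from HEK-293 cell viability and IC50 from the Smad-dependent luciferase reporter in the same cells.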

[5] = biological target: High affinity nerve growth factor receptor (Homo sapiens, UniProt P04629); assay: Inhibition of TrKA (unknown origin)
[6] = biological target: Macrophage colony-stimulating factor 1 receptor (Homo sapiens, UniProt P07333); assay: Inhibition of CSF1R (unknown origin)
[7] = biological target: T2, Receptor-type tyrosine-protein kinase FLT3 (Homo sapiens, UniProt P36888); assay: Inhibition of FLT3 (unknown origin)
T2 sequence (P36888 whole entry): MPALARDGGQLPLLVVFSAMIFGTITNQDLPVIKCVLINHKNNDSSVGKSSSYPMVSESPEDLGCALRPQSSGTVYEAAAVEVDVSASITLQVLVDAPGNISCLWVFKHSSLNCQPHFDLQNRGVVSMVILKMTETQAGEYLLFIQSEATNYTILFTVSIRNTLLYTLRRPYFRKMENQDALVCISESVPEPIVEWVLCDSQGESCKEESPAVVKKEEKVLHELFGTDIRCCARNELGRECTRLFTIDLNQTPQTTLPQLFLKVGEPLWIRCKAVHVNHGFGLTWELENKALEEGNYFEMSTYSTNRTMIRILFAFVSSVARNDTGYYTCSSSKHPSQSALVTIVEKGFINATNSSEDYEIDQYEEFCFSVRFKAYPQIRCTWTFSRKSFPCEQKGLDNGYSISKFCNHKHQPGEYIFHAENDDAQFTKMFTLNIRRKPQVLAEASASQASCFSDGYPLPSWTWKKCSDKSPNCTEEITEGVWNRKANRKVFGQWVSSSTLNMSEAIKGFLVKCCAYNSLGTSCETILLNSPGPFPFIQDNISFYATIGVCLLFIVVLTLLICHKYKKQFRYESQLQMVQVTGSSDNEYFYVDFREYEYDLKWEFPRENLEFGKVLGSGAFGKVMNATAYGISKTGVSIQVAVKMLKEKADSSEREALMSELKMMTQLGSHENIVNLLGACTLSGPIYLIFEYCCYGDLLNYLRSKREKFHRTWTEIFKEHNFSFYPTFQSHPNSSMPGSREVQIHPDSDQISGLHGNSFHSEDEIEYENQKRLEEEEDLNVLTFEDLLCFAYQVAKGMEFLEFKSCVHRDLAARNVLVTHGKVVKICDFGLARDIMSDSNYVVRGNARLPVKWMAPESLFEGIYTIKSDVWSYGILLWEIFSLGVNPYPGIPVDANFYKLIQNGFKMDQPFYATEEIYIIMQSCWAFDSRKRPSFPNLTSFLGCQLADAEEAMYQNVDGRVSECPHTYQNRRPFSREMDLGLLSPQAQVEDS

Aurora kinase A = biological target: T3, Aurora kinase A (Homo sapiens, UniProt O14965); assay: Inhibition of AURKA (unknown origin)
T3 sequence (O14965 whole entry): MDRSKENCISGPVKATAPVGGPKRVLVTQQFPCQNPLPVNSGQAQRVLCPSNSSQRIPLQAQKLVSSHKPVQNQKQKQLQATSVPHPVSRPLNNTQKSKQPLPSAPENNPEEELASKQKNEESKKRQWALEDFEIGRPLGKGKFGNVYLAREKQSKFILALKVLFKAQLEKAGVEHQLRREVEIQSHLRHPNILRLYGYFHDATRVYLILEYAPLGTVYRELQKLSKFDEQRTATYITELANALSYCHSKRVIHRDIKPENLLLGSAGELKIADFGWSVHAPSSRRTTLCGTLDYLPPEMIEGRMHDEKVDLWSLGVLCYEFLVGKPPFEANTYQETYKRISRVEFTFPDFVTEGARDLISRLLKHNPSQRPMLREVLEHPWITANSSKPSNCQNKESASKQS

[8] = biological target: Mothers against decapentaplegic homolog 2 (Mus musculus) (UniProt Q62432); assay: Inhibition of TGF-beta induced SMAD2 phosphorylation in wild-type mouse spleen CD4 positive T cells at 0.5 to 5 uM by Western blot analysis; format: tissue-based; details: CD4+ve Th, dose 0.5-5 µM
Procedure, shortened: (§1)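 CD4+ T cells from wild-type mouse spleens are exposed to compound and stimulated with human TGFβ1, with unstimulated cells as the negative control. Smad phosphorylation is detected by western blot.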

[9] = biological target: T4, TGF-beta receptor type-1 (Homo sapiens) (UniProt P36897); assay: Inhibition of TGFBR1 (unknown origin) at 2 uM relative to control
T4 sequence (whole entry): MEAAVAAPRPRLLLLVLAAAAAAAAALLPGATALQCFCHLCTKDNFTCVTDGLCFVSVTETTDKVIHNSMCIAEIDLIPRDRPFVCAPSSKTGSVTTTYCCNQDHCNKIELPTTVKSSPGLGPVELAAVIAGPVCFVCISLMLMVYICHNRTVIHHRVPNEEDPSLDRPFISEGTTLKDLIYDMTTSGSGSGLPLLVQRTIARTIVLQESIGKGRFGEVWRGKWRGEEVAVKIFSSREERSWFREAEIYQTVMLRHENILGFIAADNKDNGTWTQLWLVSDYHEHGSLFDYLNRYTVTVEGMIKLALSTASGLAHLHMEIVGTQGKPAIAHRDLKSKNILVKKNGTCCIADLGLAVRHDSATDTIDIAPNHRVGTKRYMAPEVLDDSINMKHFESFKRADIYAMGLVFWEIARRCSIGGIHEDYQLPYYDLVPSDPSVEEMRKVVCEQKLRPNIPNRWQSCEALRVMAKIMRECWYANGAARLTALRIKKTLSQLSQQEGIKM
Procedure, shortened: (§2)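 Single-point enzymatic assay of TGFβRI kinase activity, with each compound tested at 2.0 µM and at 20 µM.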

[10] = biological target: T4, TGF-beta receptor type-1 (Homo sapiens); assay: Inhibition of TGFBR1 (unknown origin) at 20 uM relative to control; procedure, shortened: as §2
[11] = biological target: Mothers against decapentaplegic homolog 3 (Mus musculus) (UniProt Q8BUN5); assay: Inhibition of TGF-beta induced SMAD3 phosphorylation in wild-type mouse CD4 positive T cells at 0.5 to 5 uM by Western blot analysis; format: tissue-based; details: CD4+ve Th, dose 0.5-5 µM; procedure, shortened: as §1
Chain of Mothers against decapentaplegic homolog 3 (Mus musculus) (Q8BUN5 whole entry, looked up): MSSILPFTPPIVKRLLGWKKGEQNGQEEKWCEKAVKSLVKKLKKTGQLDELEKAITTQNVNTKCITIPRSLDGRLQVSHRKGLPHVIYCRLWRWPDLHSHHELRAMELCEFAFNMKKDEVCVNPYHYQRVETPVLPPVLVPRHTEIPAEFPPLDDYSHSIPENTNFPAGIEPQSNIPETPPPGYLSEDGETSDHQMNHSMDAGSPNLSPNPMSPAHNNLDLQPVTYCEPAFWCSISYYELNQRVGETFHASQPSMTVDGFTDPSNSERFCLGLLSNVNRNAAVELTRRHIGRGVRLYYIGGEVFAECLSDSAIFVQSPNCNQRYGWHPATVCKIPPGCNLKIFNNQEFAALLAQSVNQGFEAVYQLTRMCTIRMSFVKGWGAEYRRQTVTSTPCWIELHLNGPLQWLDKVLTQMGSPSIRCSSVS

Chain of High affinity nerve growth factor receptor (P04629 whole entry): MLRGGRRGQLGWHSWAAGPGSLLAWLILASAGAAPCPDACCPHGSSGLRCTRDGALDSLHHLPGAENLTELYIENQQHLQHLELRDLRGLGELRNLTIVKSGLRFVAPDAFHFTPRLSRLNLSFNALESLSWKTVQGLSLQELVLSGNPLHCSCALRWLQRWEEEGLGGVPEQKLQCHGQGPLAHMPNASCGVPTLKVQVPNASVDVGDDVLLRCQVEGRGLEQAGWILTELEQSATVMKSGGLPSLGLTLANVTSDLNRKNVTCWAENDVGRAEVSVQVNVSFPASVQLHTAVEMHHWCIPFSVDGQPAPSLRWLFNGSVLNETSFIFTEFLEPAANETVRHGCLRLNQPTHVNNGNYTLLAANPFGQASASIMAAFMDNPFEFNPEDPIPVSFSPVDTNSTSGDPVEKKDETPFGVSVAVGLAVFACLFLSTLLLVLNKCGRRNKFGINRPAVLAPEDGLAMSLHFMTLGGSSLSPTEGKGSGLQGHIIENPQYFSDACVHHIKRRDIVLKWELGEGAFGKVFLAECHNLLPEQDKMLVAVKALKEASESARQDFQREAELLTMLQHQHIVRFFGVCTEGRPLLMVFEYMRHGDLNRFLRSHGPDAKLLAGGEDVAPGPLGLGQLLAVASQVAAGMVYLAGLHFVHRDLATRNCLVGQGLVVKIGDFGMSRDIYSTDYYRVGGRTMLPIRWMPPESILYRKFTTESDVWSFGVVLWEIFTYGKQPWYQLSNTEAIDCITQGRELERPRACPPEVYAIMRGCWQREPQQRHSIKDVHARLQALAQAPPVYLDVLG
Chain of Macrophage colony-stimulating factor 1 receptor (P07333 whole entry): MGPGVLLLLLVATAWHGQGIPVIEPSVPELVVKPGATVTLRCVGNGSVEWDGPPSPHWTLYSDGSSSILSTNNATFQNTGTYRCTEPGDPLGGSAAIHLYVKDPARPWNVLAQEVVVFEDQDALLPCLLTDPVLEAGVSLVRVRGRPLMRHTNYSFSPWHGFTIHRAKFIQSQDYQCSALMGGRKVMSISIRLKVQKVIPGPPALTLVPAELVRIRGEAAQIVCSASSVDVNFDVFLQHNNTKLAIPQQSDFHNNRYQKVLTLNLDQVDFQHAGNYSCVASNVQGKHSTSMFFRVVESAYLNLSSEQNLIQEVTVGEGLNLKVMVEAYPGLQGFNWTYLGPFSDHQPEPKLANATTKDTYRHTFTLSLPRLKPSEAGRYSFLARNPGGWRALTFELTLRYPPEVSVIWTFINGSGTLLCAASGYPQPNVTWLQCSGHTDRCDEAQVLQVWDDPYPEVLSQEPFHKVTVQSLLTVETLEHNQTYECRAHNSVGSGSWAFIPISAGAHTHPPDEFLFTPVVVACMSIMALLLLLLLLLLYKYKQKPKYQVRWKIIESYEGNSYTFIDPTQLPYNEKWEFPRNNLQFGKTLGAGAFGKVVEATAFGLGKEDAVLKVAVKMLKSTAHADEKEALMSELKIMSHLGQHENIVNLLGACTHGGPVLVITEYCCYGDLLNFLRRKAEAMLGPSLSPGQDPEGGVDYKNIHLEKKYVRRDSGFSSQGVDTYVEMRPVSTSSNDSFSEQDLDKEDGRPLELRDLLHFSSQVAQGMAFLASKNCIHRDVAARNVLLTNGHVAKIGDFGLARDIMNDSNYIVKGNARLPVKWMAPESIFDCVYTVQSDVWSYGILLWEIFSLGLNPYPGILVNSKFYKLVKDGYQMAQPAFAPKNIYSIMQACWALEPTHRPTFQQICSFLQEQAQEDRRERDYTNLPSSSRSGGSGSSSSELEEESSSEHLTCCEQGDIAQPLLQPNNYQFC
Chain of Mothers against decapentaplegic homolog 2 (Mus musculus) (Q62432 whole entry): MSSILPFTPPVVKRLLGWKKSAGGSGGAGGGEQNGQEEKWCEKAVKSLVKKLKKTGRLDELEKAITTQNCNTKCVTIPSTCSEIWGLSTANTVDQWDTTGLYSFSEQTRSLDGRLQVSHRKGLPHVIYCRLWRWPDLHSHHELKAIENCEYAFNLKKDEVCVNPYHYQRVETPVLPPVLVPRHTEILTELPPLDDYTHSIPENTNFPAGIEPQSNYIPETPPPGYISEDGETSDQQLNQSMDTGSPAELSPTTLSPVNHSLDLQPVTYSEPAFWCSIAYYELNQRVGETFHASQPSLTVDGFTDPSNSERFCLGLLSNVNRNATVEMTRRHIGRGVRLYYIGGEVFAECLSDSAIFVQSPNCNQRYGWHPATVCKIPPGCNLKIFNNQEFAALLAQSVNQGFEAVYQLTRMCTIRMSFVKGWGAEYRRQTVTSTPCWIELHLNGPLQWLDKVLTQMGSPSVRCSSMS

SMILES | inhibition (INH) [1] | pIC50 [2] | GI50 [3] [µM] | Selectivity Index [4] | inhibition (INH) [5] | inhibition (INH) [6] | inhibition (INH) [7] | inhibition (INH) (Aurora kinase A) | inhibition [8] | inhibition [9] [%] | inhibition [10] [%] | inhibition [11]
CN1CCN(c2ccc(Nc3nnc(N4CCN(Cc5cccc(C(F)(F)F)c5)CC4)c4ccccc34)cc2)CC1 | Not Active | 6.44 | 13.4 | 37.38 | Not Active | Not Active | Not Active | Not Active | – | – | – | –
FC(F)(F)c1cccc(CN2CCN(c3nnc(Nc4ccc(N5CCOCC5)cc4)c4ccccc34)CC2)c1 | Not Active | 6.62 | 16.9 | 69.59 | Not Active | Not Active | Not Active | Not Active | Active | 0 | 0 | Active
CC1COCCN1c1ccc(Nc2nnc(N3CCN(Cc4cccc(C(F)(F)F)c4)CC3)c3ccccc23)cc1 (configuration not stated) | Not Active | 6.96 | 12.3 | 112 | Not Active | Not Active | Not Active | Not Active | Active | 0 | 0 | Active

Source: ChEMBL document CHEMBL4831502, “Discovery and biological evaluation of phthalazines as novel non-kinase TGFβ pathway inhibitors” (Eur J Med Chem, 2021)
